According to the EternaBench riboswitch data:

Legend:
MS2 coat protein [1] = assay: apparent Kd, MS2 coat protein; higher = weaker binding; RNA-MaP array; theophylline 2 mM where present
Method in brief: (§1)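 Stalled E. coli RNA polymerase transcribed each design on Illumina sequencing-chip clusters. The clusters were titrated with SNAP-549-labelled MS2 coat protein, starting at 0.7 or 1.5 nM and doubling up to 3 µM, first without ligand and then with constant ligand, in 100 mM Tris-HCl pH 7.5, 80 mM KCl, 4 mM MgCl2, BSA, DTT, yeast tRNA and Tween-20. Green signal was normalised to red-channel RNA signal and to the control-cluster median Fmax. The apparent Kd is the median of filtered binding-curve fits made for each cluster.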

MS2 coat protein [2] = assay: apparent Kd, MS2 coat protein; higher = weaker binding; RNA-MaP array; tryptophan 2.4 mM where present
Method in brief: as §1

[3] = designed as: ON switch for theophylline, no ligand
[4] = ligand present: theophylline, designed as: ON switch for theophylline
[5] = designed as: OFF switch for theophylline, no ligand
[6] = ligand present: theophylline, designed as: OFF switch for theophylline
[7] = designed as: ON switch for tryptophan, no ligand
[8] = ligand present: tryptophan, designed as: ON switch for tryptophan
[9] = designed as: OFF switch for tryptophan, no ligand
[10] = ligand present: tryptophan, designed as: OFF switch for tryptophan

Sequence	apparent Kd (MS2 coat protein [1]; [3]) [nM]	apparent Kd (MS2 coat protein [1]; [5]) [nM]	apparent Kd (MS2 coat protein [1]; [6]) [nM]	also measured
ACAACAUGAGGCGAUACCAGAGGCAACAUGAGGAUCACCCAUGUUCACCCAUGUGAUCACCUCCCUUGGCAGCGCACAUGAGGAU	12.4			apparent Kd (MS2 coat protein [1]; [4]): 30 nM
CGGUUUGUGAUGGAUACCAGCAGAGUGACUGUUUAUCCUGACAUGAGGAUCACCCAUGUGUGCCCUUGGCAGCUGUUGUGGGCUG		80.4	80.8	
AACUAAUCACAUGAGGAUCACCCAUGUGAUACCAGCUAAUCCCAAAGCCCUUGGCAGCACCUUUGGGUCCCGGUGUGUUUGAACA		9.6	21.9	
AUAUCAUAGAGUGAUACCAGACUACAUGAGGAUCACCCAUGUGACAUUUAAAUAUCAUUUGUCCCUUGGCAGCACAUUAAGUACA		67.3	65.4	
ACGUCAUGGAGAACGUGACGACUUAUCGAUACCAGCGAUUGAGAGCGCCCUUGGCAGCGAACAUGAGGAUCACCCAUGUCAAGGG	29.7			apparent Kd (MS2 coat protein [1]; [4]): 42.1 nM
AGAUAACAUGGUUUAAUAAGUUAAACUGAUACCAGUGUAUAUAAUCACCCUUGGCAGCAGCAACAUGAGGAUCACCCAUGUAAUA	17.2			apparent Kd (MS2 coat protein [1]; [4]): 21.9 nM
AGCGCAGGUCCUGAUACCAGAGACAUGAGGAUCACCCAUGUCCGAUGGUCCUGCCUCAGGCUCCCUUGGCAGCAGGGCUUGUGCU		10.3	20.4	
UGGUACAUGAGGAUCACCCAUGUUCCAGAUACCAGAUACCCGGUUAUCCCUUGGCAGCUGGUGGUACAUGAGGAUCACCCAUGUG		36.1	86.7	
AUAAUGGGUUUCGGACUAUCAUGGAAUGAUACCAGAUACUUAGAAAUCCCUUGGCAGCAUGAGGACAUGAGGAUCACCCAUGUAU		57.9	61.5	
ACGAUACGACAUGAGGAUCACCCAUGUGAUACCAGCGUGGAAACACGCCCUUGGCAGCACAAAUACUCCAGAAACGUAUCGAAAA		239	389	
UAUAUAUAUAUGGAUACCAGCAGAGAAAACGUUUAUCCUAACAUGAGGAUCACCCAUGUAUGCCCUUGGCAGCUGUAUAUAUAUA		24.9	32.4	
CAUACUUUAGUAUGUAAUGUGGACAGUGAUACCAGAUACGAAAGUAUCCCUUGGCAGCACAACAUGAGGAUCACCCAUGUAUUUU	19.4			
GAAUAUUACAUGAGGAUCACCCAUGUAGAUACCAGCCUUGAUUGUGGCCCUUGGCAGCUACGCCGUGAAUGCCUCAGUUGCUUAC		90.7	31.5	
AUAAGUAAUGUCUCGUGUAUUAUUACAGAUACCAGACUAUCCUAUGUCCCUUGGCAGCUGGAUUACAUGAGGAUCACCCAUGUGG		43.6	35	
GGCUGUUGCGAUUUGAAGCGGCAGCGUGAUACCAGAUGUAAGAGCGUCCCUUGGCAGCACGUUUACAUGAGGAUCACCCAUGUCA	106			apparent Kd (MS2 coat protein [1]; [4]): 60 nM
UCAUGAGGAUCACCCAUGUGGCGUCUUGAUACCAGACGAGAAGUAGUCCCUUGGCAGCAAAUACAUGAGGAUCACCCAUGUAGGA		38.6	63.7	
CUCUGAGUCCGAAAGGACUCAGAGGCGGAUACCAGCGAGGUCCAUCGCCCUUGGCAGCCGAACAUGAGGAUCACCCAUGUCGGUA	10.5			apparent Kd (MS2 coat protein [1]; [4]): 14.5 nM
AGCCCUGUGCUAGAUACCAGCUACAUGAGGAUCACCCAUGUGCGUCAAGACUGACUGUGUAGCCCUUGGCAGCUACUCGCAUGUA		12.6	23	
GCGAUACAUGAGGAUCACCCAUGUGCAGAUACCAGAGGUGCAUGCCUCCCUUGGCAGCUGCGACGCUCUGGCAUCUUGUGGGAUG	69.1			apparent Kd (MS2 coat protein [1]; [4]): 71 nM
ACAUGAGGAUCACCCAUGUCAUGAGGUUCACGAGGACCGGUACGGCCGCCACUCGACAUGAGGGUCACCCAUGUGAGGAACACCC				apparent Kd (MS2 coat protein [2]; [7]): 305 nM; apparent Kd (MS2 coat protein [2]; [8]): 97 nM
UUUGAUAGGACAGAUACCAGCGUGUUGUUGAACAUGAGGAUCACCCAUGUAGUGAUCAAGCGCCCUUGGCAGCUGGUUUGUUAGG	236			apparent Kd (MS2 coat protein [1]; [4]): 81.7 nM
CACAUUUUUAGAAGGGCGGUUUCACUCCUGCGAGGACCGGUACGGCCGCCACUCGACAUGAGGAUCACCCAUGUGGAGAAGUUAG				apparent Kd (MS2 coat protein [2]; [9]): 20.5 nM; apparent Kd (MS2 coat protein [2]; [10]): 110 nM
CCAUCUACAUCGGCCGCCACUGAACCAAGGAGACAUGAGGAUCACCCAUGUAUGGGAAACCAUCAUAGGACCGGGAUGAUCUACC				apparent Kd (MS2 coat protein [2]; [7]): 113 nM; apparent Kd (MS2 coat protein [2]; [8]): 122 nM
AAUACCGGUCCUCGAGGGUGAUCCUCAUGACGAGGACCGGUACGGCCGCCACUCGAUAACAUGAGGAUCACCCAUGUAAUCGAGU				apparent Kd (MS2 coat protein [2]; [9]): 59 nM; apparent Kd (MS2 coat protein [2]; [10]): 56.4 nM
ACGGAUCGGAAACGAUCCGCGGCGCGGGUGCGAGGACCGGUACGGCCGCCACUCGGGUAACAUGAGGAUCACCCAUGUCCGAUUU				apparent Kd (MS2 coat protein [2]; [9]): 101 nM; apparent Kd (MS2 coat protein [2]; [10]): 304 nM
GGUUACUCUACGGCCGCCACUGUAAAGUAAAGAUACCUGUACAUGACAUGAGGAUCACCCAUGUACAGGACCGGGUAGUGUAACC				apparent Kd (MS2 coat protein [2]; [7]): 545 nM; apparent Kd (MS2 coat protein [2]; [8]): 232 nM
